# Results from PMC7444767 (British Journal of Clinical Pharmacology, 2020).
# Tests used:
# [1] = tested on: peripheral blood B‐cell populations; experiment: Peripheral blood B-cell subsets; assay type: in vivo, human; conditions: MAD part
# Procedure, shortened: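 Double-blind, placebo-controlled multiple-ascending-dose part in healthy adults aged 18–55 y (BMI 18–32 kg m−2), randomised 3:1 to test compound or placebo. Oral dosing once daily for 14 days at 0.3, 1, 3 or 10 mg, with 14 days of post-dosing follow-up. Peripheral blood B-cell subsets measured and summarised with descriptive statistics.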
# [2] = preclinical studies; cited from earlier work
# [3] = target: Bruton's tyrosine kinase (BTK) (Homo sapiens, UniProt Q06187); experiment: BTK occupancy in blood by immunocapture LC–MS/MS; assay type: in vivo; conditions: for Time at which BTK occupancy reached steady state: MAD
# Procedure, shortened: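 Healthy volunteers in SAD and MAD parts (MAD doses 0.3–10 mg). Whole blood in ACD-A was lysed at once in buffer with protease inhibitor and a Cys481-reactive quencher, shaken 1 h at room temperature, and stored ≤−70°C. Anti-BTK bead immunocapture, on-bead trypsin digest, and LC–MS/MS of drug- or quencher-bound Cys481 peptide (residues 467–487). Occupancy = DB/(DB+QB)×100, and total BTK was also derived.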
# healthy participants = experiment: Safety assessment; assay type: in vivo, human; conditions: for Dizziness / Dysmenorrhoea / Headache / Myalgia / Nausea / Oral herpes / Rash / Tension headache / Throat irritation / Upper respiratory tract infection: all branebrutinib doses
# EGFR kinases = conditions: in vitro assessment; cited from earlier work
# [4] = tested on: serum immunoglobulin levels; experiment: Serum immunoglobulins; assay type: in vivo, human; conditions: both parts (SAD and MAD)
# Procedure, shortened: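 Healthy adults aged 18–55 y, randomised 3:1 to test compound or placebo, double-blind. Single-ascending-dose part: one oral dose of 0.3, 1, 3, 10 or 30 mg (n = 6 each; placebo n = 10). Multiple-ascending-dose part: oral dosing daily for 14 days at 0.3–10 mg. Serum immunoglobulins measured in both parts and summarised descriptively.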
# [5] = tested on: murine models of collagen‐ and collagen antibody–induced arthritis; conditions: administered orally once daily (QD); both arthritis models; cited from earlier work
# BTK = conditions: cited from earlier work
# [6] = Plasma pharmacokinetics by validated LC–MS/MS; assay type: in vivo, human; conditions: for AUC(0-inf) / Cmax / half-life / Tmax / Vd/F: human, plasma; for AUC(0-inf): GM AUCinf; for Cmax: GM Cmax; for Tmax: Median Tmax
# [7] = oral, 0.3 mg, JMAD part (day 14), 0.3 mg QD, n = 6
# [8] = oral, 0.3 mg, MAD part (day 14), 0.3 mg QD, n = 6
# [9] = oral, 1 mg, MAD part (day 14), 1 mg QD, n = 6
# [10] = oral, 1 mg, SAD part (day 1), 1 mg, n = 6
# [11] = oral, 3 mg, JMAD part (day 14), 3 mg QD, n = 6
# [12] = oral, 3 mg, MAD part (day 14), 3 mg QD, n = 6
# [13] = oral, 3 mg, SAD part (day 1), 3 mg, n = 6
# [14] = oral, 10 mg, JMAD part (day 14), 10 mg QD, n = 6
# [15] = oral, 10 mg, MAD part (day 14), 10 mg QD, n = 5
# [16] = oral, 10 mg, SAD part (day 1), 10 mg, n = 6
# [17] = oral, 30 mg, SAD part (day 1), 30 mg, n = 6
# Bruton's tyrosine kinase (BTK), sequence (Q06187 whole entry, the tested form may be a part): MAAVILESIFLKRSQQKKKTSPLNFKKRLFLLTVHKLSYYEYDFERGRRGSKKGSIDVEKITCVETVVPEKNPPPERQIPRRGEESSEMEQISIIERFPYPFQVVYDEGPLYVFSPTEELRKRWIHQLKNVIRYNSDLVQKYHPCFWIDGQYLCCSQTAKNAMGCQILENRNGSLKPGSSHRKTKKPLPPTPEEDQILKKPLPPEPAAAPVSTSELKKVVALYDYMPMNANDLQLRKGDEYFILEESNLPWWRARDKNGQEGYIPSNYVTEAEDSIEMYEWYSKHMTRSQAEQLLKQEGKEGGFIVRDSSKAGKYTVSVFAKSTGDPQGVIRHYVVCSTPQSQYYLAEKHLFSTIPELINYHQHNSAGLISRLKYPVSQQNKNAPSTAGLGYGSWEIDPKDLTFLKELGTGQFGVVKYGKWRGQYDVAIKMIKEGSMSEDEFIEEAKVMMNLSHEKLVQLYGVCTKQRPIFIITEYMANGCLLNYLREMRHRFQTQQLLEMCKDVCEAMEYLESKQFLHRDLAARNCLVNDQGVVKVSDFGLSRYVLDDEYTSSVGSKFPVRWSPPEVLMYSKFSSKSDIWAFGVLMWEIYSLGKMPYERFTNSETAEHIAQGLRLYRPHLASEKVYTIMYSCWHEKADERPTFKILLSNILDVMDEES
smiles,measurement,setting,value
CC#CC(=O)N[C@H]1CCCN(c2c(F)cc(C(N)=O)c3[nH]c(C)c(C)c23)C1 [Branebrutinib],Effect on peripheral blood B‐cell populations,[1],no obvious effect
same,Brain penetration,[2],< 5 % of plasma concentration
same,Time at which BTK occupancy reached steady state,[3]; 0.3‐mg dose group,14 days
same,Time at which BTK occupancy reached steady state,[3]; 10‐mg dose group,1 days
same,Doses projected to be efficacious (BTK occupancy >90% at steady state),"[3]; at steady state, QD",≥ 1 mg
same,Dizziness,"healthy participants; JMAD part, n = 18",0 (0.0) n (%)
same,Dysmenorrhoea,"healthy participants; JMAD part, n = 18",2 (11.1) n (%)
same,Headache,"healthy participants; JMAD part, n = 18",1 (5.6) n (%)
same,Myalgia,"healthy participants; JMAD part, n = 18",0 (0.0) n (%)
same,Nausea,"healthy participants; JMAD part, n = 18",0 (0.0) n (%)
same,Oral herpes,"healthy participants; JMAD part, n = 18",0 (0.0) n (%)
same,Rash,"healthy participants; JMAD part, n = 18",0 (0.0) n (%)
same,Tension headache,"healthy participants; JMAD part, n = 18",0 (0.0) n (%)
same,Throat irritation,"healthy participants; JMAD part, n = 18",0 (0.0) n (%)
same,Upper respiratory tract infection,"healthy participants; JMAD part, n = 18",0 (0.0) n (%)
same,"Serious AE (psychosis) leading to study discontinuation, number","healthy participants; MAD part, 10‐mg cohort, Day 10, considered not related to study drug",1
same,Any AE,"healthy participants; MAD part, QD 14 days, all branebrutinib doses 0.3-10 mg, n = 24",17 (70.8) n (%)
same,Dizziness,"healthy participants; MAD part, n = 24",0 (0.0) n (%)
same,Dysmenorrhoea,"healthy participants; MAD part, n = 24",0 (0.0) n (%)
same,Headache,"healthy participants; MAD part, n = 24",8 (33.3) n (%)
same,Myalgia,"healthy participants; MAD part, n = 24",0 (0.0) n (%)
same,Nausea,"healthy participants; MAD part, n = 24",2 (8.3) n (%)
same,Oral herpes,"healthy participants; MAD part, n = 24",3 (12.5) n (%)
same,Rash,"healthy participants; MAD part, n = 24",0 (0.0) n (%)
same,Tension headache,"healthy participants; MAD part, n = 24",2 (8.3) n (%)
same,Throat irritation,"healthy participants; MAD part, n = 24",0 (0.0) n (%)
same,Upper respiratory tract infection,"healthy participants; MAD part, n = 24",4 (16.7) n (%)
same,Dizziness,"healthy participants; SAD part, n = 30",3 (10.0) n (%)
same,Dysmenorrhoea,"healthy participants; SAD part, n = 30",2 (6.7) n (%)
same,Headache,"healthy participants; SAD part, n = 30",4 (13.3) n (%)
same,Myalgia,"healthy participants; SAD part, n = 30",2 (6.7) n (%)
same,Nausea,"healthy participants; SAD part, n = 30",2 (6.7) n (%)
same,Oral herpes,"healthy participants; SAD part, n = 30",1 (3.3) n (%)
same,Rash,"healthy participants; SAD part, n = 30",2 (6.7) n (%)
same,Tension headache,"healthy participants; SAD part, n = 30",0 (0.0) n (%)
same,Throat irritation,"healthy participants; SAD part, n = 30",2 (6.7) n (%)
same,Upper respiratory tract infection,"healthy participants; SAD part, n = 30",3 (10.0) n (%)
same,Any AE,"healthy participants; SAD part, single dose, all branebrutinib doses 0.3-30 mg, n = 30",18 (60.0) n (%)
same,Dose‐related trend in AEs,healthy participants; across both parts of the trial,no dose‐related trend
same,Tolerability,healthy participants; single or multiple doses in healthy participants,well tolerated
same,Activity against EGFR kinases,EGFR kinases,lacks activity
same,Effect on serum immunoglobulin levels,[4],no obvious effect
same,Doses at which maximal efficacy was observed,[5],≥ 0.5 mg/kg
same,Selectivity for BTK over 4 related Tec family kinases,BTK,< 5000 fold
same,Selectivity for BTK over 240 other kinases,BTK,> 5000 fold
same,GM CLT/F (apparent total body clearance),"[6]; JMAD part (day 14), 0.3 mg QD, n = 5",94.0 (n = 5) L/hr
same,GM CLT/F (apparent total body clearance),"[6]; JMAD part (day 14), 3 mg QD, n = 6",109 (n = 6) L/hr
same,GM CLT/F (apparent total body clearance),"[6]; JMAD part (day 14), 10 mg QD, n = 6",72.2 (n = 6) L/hr
same,GM CLT/F (apparent total body clearance),"[6]; MAD part (day 14), 0.3 mg QD, n = 5",81.3 (n = 5) L/hr
same,GM CLT/F (apparent total body clearance),"[6]; MAD part (day 14), 1 mg QD, n = 6",95.5 (n = 6) L/hr
same,GM CLT/F (apparent total body clearance),"[6]; MAD part (day 14), 3 mg QD, n = 6",98.1 (n = 6) L/hr
same,GM CLT/F (apparent total body clearance),"[6]; MAD part (day 14), 10 mg QD, n = 5",99.5 (n = 5) L/hr
same,Accumulation following administration of multiple doses,"[6]; MAD, QD 14 days",No accumulation
same,GM CLT/F (apparent total body clearance),"[6]; SAD part (day 1), 0.3 mg single oral dose, n = 6",126 L/h
same,GM CLT/F (apparent total body clearance),"[6]; SAD part (day 1), 1 mg, n = 6",124 L/h
same,GM CLT/F (apparent total body clearance),"[6]; SAD part (day 1), 3 mg, n = 6",122 L/h
same,GM CLT/F (apparent total body clearance),"[6]; SAD part (day 1), 10 mg, n = 6",99.6 L/h
same,GM CLT/F (apparent total body clearance),"[6]; SAD part (day 1), 30 mg, n = 6",106 L/h
same,Time to drop to undetectable plasma levels,[6]; after single or multiple doses,≤ 24 h
same,AUC(0-inf),"[6]; oral, 0.3 mg, JMAD part (day 14), 0.3 mg QD, n = 5",3.2 ng·h/mL
same,AUC(0-inf),"[6]; oral, 0.3 mg, MAD part (day 14), 0.3 mg QD, n = 5",3.7 ng·h/mL
same,Cmax,[6]; [7],2 ng/mL
same,Cmax,[6]; [8],2.2 ng/mL
same,half-life,"[6]; oral, 0.3 mg, Mean t1/2, JMAD part (day 14), 0.3 mg QD, n = 5",54.6 min
same,half-life,"[6]; oral, 0.3 mg, Mean t1/2, MAD part (day 14), 0.3 mg QD, n = 5",78 min
same,Tmax,[6]; [7],30 min
same,Tmax,[6]; [8],60 min
same,Vd/F,"[6]; oral, 1 mg",255 L
same,AUC(0-inf),[6]; [9],10.5 ng·h/mL
same,AUC(0-inf),[6]; [10],8.1 ng·h/mL
same,Cmax,[6]; [9],5.9 ng/mL
same,Cmax,[6]; [10],4.6 ng/mL
same,half-life,"[6]; oral, 1 mg, Mean t1/2, MAD part (day 14), 1 mg QD, n = 6",99.6 min
same,half-life,"[6]; oral, 1 mg, Mean t1/2, SAD part (day 1), 1 mg, n = 6",95.4 min
same,Tmax,[6]; [9],30 min
same,Tmax,[6]; [10],30 min
same,Vd/F,"[6]; oral, 3 mg",304 L
same,AUC(0-inf),[6]; [11],27.4 ng·h/mL
same,AUC(0-inf),[6]; [12],30.6 ng·h/mL
same,AUC(0-inf),[6]; [13],24.5 ng·h/mL
same,Cmax,[6]; [11],16.3 ng/mL
same,Cmax,[6]; [12],17.8 ng/mL
same,Cmax,[6]; [13],14.2 ng/mL
same,half-life,"[6]; oral, 3 mg, Mean t1/2, JMAD part (day 14), 3 mg QD, n = 6",90.6 min
same,half-life,"[6]; oral, 3 mg, Mean t1/2, MAD part (day 14), 3 mg QD, n = 6",98.4 min
same,half-life,"[6]; oral, 3 mg, Mean t1/2, SAD part (day 1), 3 mg, n = 6",104 min
same,Tmax,[6]; [11],30 min
same,Tmax,[6]; [12],30 min
same,Tmax,[6]; [13],48 min
same,Vd/F,"[6]; oral, 10 mg",221 L
same,AUC(0-inf),[6]; [14],139 ng·h/mL
same,AUC(0-inf),[6]; [15],101 ng·h/mL
same,AUC(0-inf),[6]; [16],100 ng·h/mL
same,Cmax,[6]; [14],97.2 ng/mL
same,Cmax,[6]; [15],60.5 ng/mL
same,Cmax,[6]; [16],66.6 ng/mL
same,half-life,"[6]; oral, 10 mg, Mean t1/2, JMAD part (day 14), 10 mg QD, n = 6",102 min
same,half-life,"[6]; oral, 10 mg, Mean t1/2, MAD part (day 14), 10 mg QD, n = 5",104 min
same,half-life,"[6]; oral, 10 mg, Mean t1/2, SAD part (day 1), 10 mg, n = 6",93.6 min
same,Tmax,[6]; [14],30 min
same,Tmax,[6]; [15],30 min
same,Tmax,[6]; [16],30 min
same,Vd/F,"[6]; oral, 30 mg",245 L
same,AUC(0-inf),[6]; [17],282 ng·h/mL
same,Cmax,[6]; [17],179 ng/mL
same,half-life,"[6]; oral, 30 mg, Mean t1/2, SAD part (day 1), 30 mg, n = 6",97.8 min
same,Tmax,[6]; [17],30 min
same,Vd/F,"[6]; po, 0.3 mg",216 L
same,Trough observed concentrations,"[6]; multiple doses, LLOQ 0.100 ng mL^−1",below the LLOQ
same,Systemic exposure vs dose,[6]; single or multiple doses,dose‐proportional
